Measured values gathered from unrelated publications.
Compare with care: the assays were run in different laboratories.

SMILES	cell line	observed	action	technique	time	IC50
COc1ccccc1-c1c(C(F)(F)F)oc2cc(OC(=O)C3CC3)ccc2c1=O	human Neutrophil	cell migration	inhibitor			360 nM
Cc1cc(=O)oc2ccc(-c3cc(-c4ccc(Br)cc4)nc(N)n3)c(O)c12	KB	cell growth or viability		MTT	72 h	> 128 µg/mL
N=C(N)c1ccc(OCCCCCOc2ccc(C(=N)N)cc2)cc1	J774	cell growth or viability		resazurin	48 h	23800 nM
COc1ccc(C=CC(=O)c2ccc(Cl)cc2Cl)cc1OC	J774	cell growth or viability		MTT	24 h	6.25 µg/mL
CC(C)(C)SCCCC1=CC2C=CC=CC1C2C1CCCCC1=O (stereo not shown)	U-937	cell growth or viability		flow cytometry		61 nM
COc1ccccc1-c1c(C(F)(F)F)oc2cc(OC(=O)c3ccco3)ccc2c1=O	human Neutrophil	cell migration	inhibitor			180 nM
Oc1ccc(Nc2nc(-c3ccc(Cl)cc3)cs2)cc1	UACC-903	cell growth or viability		MTS	72 h	33600 nM
CCc1c2c(nc3ccc(OC(=O)N4CCC(N5CCCCC5)CC4)cc13)-c1cc3c(c(=O)n1C2)COC(=O)[C@]3(O)CC	HCCLM3	cell growth or viability		MTT	72 h	33400 nM
CC(C)C[C@H](NC(=O)[C@H](Cc1ccccc1)NC(=O)c1cnccn1)B(O)O	NCI-H1703	cell growth or viability		ATP luminescence		12 nM
Cc1oc2cc(OC(=O)c3ccco3)ccc2c(=O)c1-c1nc2ccccc2n1C	human Neutrophil	cell migration	inhibitor			410 nM
COc1cc(Nc2nccc(-c3cnn4nc(OC)ccc34)n2)cc(C(F)(F)F)c1	NCI-H1703	cell growth or viability		ATP luminescence		220 nM
O=C1CCCCC1C1C2C=CC=CC1/C(=C/Cc1ccccc1)C2 (stereo not shown)	U-937	cell growth or viability		flow cytometry		59 nM
Nc1ncc(-c2cnn(C3CCNCC3)c2)cc1-c1nnc(CC2CC2)o1	U-937	cell growth or viability		trypan blue	72 h	380 nM
COc1ccccc1-c1c(C(F)(F)F)oc2cc(OC(=O)c3ccccc3)ccc2c1=O	human Neutrophil	cell migration	inhibitor			120 nM
O=C(N/N=C/c1c(O)ccc2ccccc12)c1cc(-c2ccc3ccccc3c2)n[nH]1	UACC-903	cell growth or viability		MTS	48 h	10900 nM
COc1ccc(C=CC(=O)c2ccc(F)cc2)cc1OC	J774	cell growth or viability		MTT	24 h	100 µg/mL
COc1cccc2c1C(=O)c1c(O)c3c(c(O)c1C2=O)C[C@@](O)(C(=O)CO)C[C@@H]3O[C@H]1C[C@H](N)[C@H](O)[C@H](C)O1	KB	cell growth or viability		neutral red	48 h	0.93 µg/mL
O=C1CCCCC1C1C2C=CC=CC1C(CCCCOC1CCCCO1)=C2 (stereo not shown)	U-937	cell growth or viability		flow cytometry		143 nM
Cc1cc(=O)oc2ccc(-c3cc(-c4ccc(Cl)cc4)nc(N)n3)c(O)c12	KB	cell growth or viability		MTT	72 h	25.6 µg/mL
